In ChEMBL document CHEMBL4118104, “Design, Synthesis, and Evaluation of Orally Bioavailable Quinoline-Indole Derivatives as Innovative Multitarget-Directed Ligands: Promotion of Cell Proliferation in the Adult Murine Hippocampus for the Treatment of Alzheimer's Disease” (J Med Chem, 2018):

Assays:
[1] = Half life in Sprague-Dawley rat liver microsomes at 100 uM up to 180 mins by HPLC-UV analysis; details: liver microsomes
Mus musculus [2] = assay: Toxicity in C57BL/6 mouse assessed as effect on water intake at 677 to 2000 mg/kg, ig measured continuously during first 4 hrs, intermittently for following 24 hrs and occasionally thereafter for 14 consecutive days; assay type: organism-based; details: in vivo, po
Mus musculus [3] = assay: Toxicity in C57BL/6 mouse assessed as macroscopic abnormalities of spleen at 677 to 2000 mg/kg, ig after 14 consecutive days; assay type: organism-based; details: in vivo, po
Mus musculus [4] = assay: Toxicity in C57BL/6 mouse assessed as histological abnormalities of brain at 2000 mg/kg, ig after 14 consecutive days by hematoxylin/eosin dye-based microscopic analysis; assay type: organism-based; details: in vivo, po, 336 h
In short: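 Adult C57BL/6 mice, 12 weeks old, single intragastric doses of 0, 677, 1333 or 2000 mg/kg (n = 6 per dose, 3 male/3 female); behaviour and mortality observed over 14 days; liver, heart, lung and brain examined by HE staining at 2000 mg/kg.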

Mus musculus [5] = assay: Toxicity in C57BL/6 mouse assessed as macroscopic abnormalities of kidney at 677 to 2000 mg/kg, ig after 14 consecutive days; assay type: organism-based; details: in vivo, po
Mus musculus [6] = assay: Induction of cell proliferation in C57BL/6 mouse hippocampal neurons in DG region assessed as BrdU-incorporation at 0.5 uL/hr, icv for 7 days by immunohistochemical analysis (reference value: 7.8%); assay type: functional
Mus musculus [7] = assay: Induction of cell proliferation in C57BL/6 mouse hippocampal neurons in CA1 region assessed as BrdU-incorporation at 0.5 uL/hr, icv for 7 days by immunohistochemical analysis (reference value: 3.2%); assay type: functional
Mus musculus [8] = assay: Induction of cell proliferation in C57BL/6 mouse hippocampal neurons in CA3 region assessed as BrdU-incorporation at 0.5 uL/hr, icv for 7 days by immunohistochemical analysis (reference value: 1.4%); assay type: functional
Mus musculus [9] = assay: Induction of cell proliferation in C57BL/6 mouse hippocampal neurons in DG region assessed as BrdU-incorporation at 30 mg/kg, po administered via gavage for 7 days by immunohistochemical analysis (reference value: 2.2%); assay type: functional
In short: (§1)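 C57BL/6 mice, 12 weeks old, n = 6, individually housed beforehand without wheels. Compound gavaged 30 mg/kg/day for 7 days with daily IP BrdU 50 mg/kg; BrdU+ cells counted by immunohistochemistry per hippocampal volume; two-way ANOVA.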

Mus musculus [10] = assay: Induction of cell proliferation in C57BL/6 mouse hippocampal neurons in CA2 region assessed as BrdU-incorporation at 30 mg/kg, po administered via gavage for 7 days by immunohistochemical analysis (reference value: 2.4%); assay type: functional; in short: as §1
Mus musculus [11] = assay: Toxicity in double APP/PS1 transgenic Alzheimer's disease mouse model assessed as effect on body weight at 30 mg/kg/day, po for 80 days; assay type: organism-based; details: in vivo, 1920 h
In short: (§2)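 APP/PS1 double-transgenic mice, six months old, dosed by intragastric infusion at 30 mg/kg/day in 0.5% CMC-Na for 80 consecutive days (n = 10). Vehicle mice and wild-type C57BL/6 mice received blank 0.5% CMC-Na. Body weight tracked daily; diarrhoea, emesis-like behaviour and mortality monitored. At sacrifice, brain, subcutaneous layer, stomach, intestines, heart, lung, liver, spleen, kidneys and other organs examined for expansion or carcinogenicity.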

Mus musculus [12] = assay: Toxicity in double APP/PS1 transgenic Alzheimer's disease mouse model assessed as diarrhea at 30 mg/kg/day, po for 80 days; assay type: organism-based; details: in vivo, 1920 h; in short: as §2
Mus musculus [13] = assay: Cognition enhancement activity in double APP/PS1 transgenic Alzheimer's disease mouse model assessed as time spent in effective region at 30 mg/kg/day, po for 80 days by Morris water maze test (reference value: 9.0 +/- 3.8 sec); assay type: functional
In short: (§3)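 APP/PS1 mice, six months old, gavaged 30 mg/kg/day in 0.5% CMC-Na for 80 days. Probe trial was a single 90 s free swim with the platform absent; effective region is twice the platform diameter. n = 10, mean ± SD, two-way ANOVA.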

Mus musculus [14] = assay: Cognition enhancement activity in double APP/PS1 transgenic Alzheimer's disease mouse model assessed as time spent in correct quadrant at 30 mg/kg/day, po for 80 days by Morris water maze test (reference value: 20.6 +/- 4.4 sec); assay type: functional; in short: as §3
Mus musculus [15] = assay: Cognition enhancement activity in double APP/PS1 transgenic Alzheimer's disease mouse model assessed as swimming path length in virtual platform at 30 mg/kg/day, po for 80 days by Morris water maze test (reference value: 9.1 +/- 2.8 cm); assay type: functional; in short: as §3
Mus musculus [16] = assay: Cognition enhancement activity in double APP/PS1 transgenic Alzheimer's disease mouse model assessed as swimming path length in effective region at 30 mg/kg/day, po for 80 days by Morris water maze test (reference value: 44.2 +/- 4.9 cm); assay type: functional; in short: as §3
Mus musculus [17] = assay: Toxicity in double APP/PS1 transgenic Alzheimer's disease mouse model assessed as carcinogenicity in intestine at 30 mg/kg/day, po for 80 days; assay type: organism-based; details: in vivo, 1920 h; in short: as §2
Mus musculus [18] = assay: Antialzheimer activity in double APP/PS1 transgenic Alzheimer's disease mouse model assessed as reduction in amyloid beta burden at 30 mg/kg/day, po for 80 days by immunochemical staining-based analysis relative to control; assay type: functional; set-up: scale not given: the % may be the effect or the level left
In short: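 APP/PS1 mice gavaged 30 mg/kg/day for 80 days (n = 10). Coronal sections immunostained with mOC64 anti-Aβ antibody; plaque burden is the percent area of a half coronal hemisphere.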

Mus musculus [19] = assay: Toxicity in C57BL/6 mouse assessed as macroscopic abnormalities of lung at 677 to 2000 mg/kg, ig after 14 consecutive days; assay type: organism-based; details: in vivo, po, 336 h
Mus musculus [20] = assay: Toxicity in C57BL/6 mouse assessed as macroscopic abnormalities of liver at 677 to 2000 mg/kg, ig after 14 consecutive days; assay type: organism-based; details: in vivo, po
[21] = AUC (0 to t) in Sprague-Dawley rat at 5 mg/kg, iv administered as single dose by LC-MS/MS analysis; assay type: ADME, organism-based; details: in vivo
In short: (§4)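 SD rats given 5 mg/kg intravenously, n = 3; pharmacokinetic parameters derived from plasma concentrations.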

[22] = AUC (0 to infinity) in Sprague-Dawley rat at 5 mg/kg, iv administered as single dose by LC-MS/MS analysis; assay type: ADME, organism-based; set-up: dose 5 mg/kg, time infinity, route intravenous; details: in vivo; in short: as §4
[23] = MRT (0 to infinity) in Sprague-Dawley rat at 5 mg/kg, iv administered as single dose by LC-MS/MS analysis; assay type: ADME, organism-based; details: in vivo
[24] = AUC (0 to t) in Sprague-Dawley rat at 30 mg/kg, po by LC-MS/MS analysis; assay type: ADME, organism-based; details: in vivo
[25] = MRT (0 to t) in Sprague-Dawley rat at 30 mg/kg, po by LC-MS/MS analysis; assay type: ADME, organism-based; details: in vivo
In short: (§5)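 SD rats given a single oral gavage dose of 30 mg/kg, n = 3; plasma levels by LC-MS/MS; bioavailability computed against the 5 mg/kg intravenous arm.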

[26] = MRT (0 to infinity) in Sprague-Dawley rat at 30 mg/kg, po by LC-MS/MS analysis; assay type: ADME, organism-based; details: in vivo; in short: as §5
[27] = Drug uptake in Sprague-Dawley rat plasma at 30 mg/kg, po after 1 hr by LC-MS/MS analysis; assay type: ADME, organism-based
In short: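 SD rats, single oral gavage 30 mg/kg, n = 3; plasma and brain drug levels taken 1 h after dosing, measured by LC-MS/MS.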

Structure (SMILES)	half-life at 3 h, 100 µM [1] [h]	Activity (Mus musculus [2])	Activity (Mus musculus [3])	Activity (Mus musculus [4])	Activity (Mus musculus [5])	Activity (Mus musculus [6]) [%]	Activity (Mus musculus [7]) [%]	Activity (Mus musculus [8]) [%]	Activity (Mus musculus [9]) [%]	Activity (Mus musculus [10]) [%]	Activity (Mus musculus [11])	Activity (Mus musculus [12])	Time (Mus musculus [13]) [s]	Time (Mus musculus [14]) [s]	Activity (Mus musculus [15]) [cm]	Activity (Mus musculus [16]) [cm]	Activity (Mus musculus [17])	Activity (Mus musculus [18])	Activity (Mus musculus [19])	Activity (Mus musculus [20])	further results
Cl.Oc1c(Cl)cc(Cl)c2ccc(-c3cc4cc5c(cc4[nH]3)OCO5)nc12	6.49	Non-Toxic	Non-Toxic	Non-Toxic	Non-Toxic	31.2	49.8	37.6	17	16.3	Non-Toxic	Non-Toxic	16.7	24	15	65.5	Non-Toxic	26%	Non-Toxic	Non-Toxic	
Cl.Oc1ccc2[nH]c(-c3ccc4c(Cl)cc(Cl)c(O)c4n3)cc2c1	1.95	Non-Toxic	Non-Toxic	Non-Toxic	Non-Toxic	41.3	50.1	36.5	30.6	24.3	Non-Toxic	Non-Toxic	18	27.4	22.1	71.3	Non-Toxic	<=54%	Non-Toxic	Non-Toxic	AUC(0-t) [21]: 2110 ng·h/mL; AUC(0-inf) [22]: 2120 ng·h/mL; MRT inf [23]: 0.41 h; AUC(0-t) [24]: 1500 ng·h/mL; MRT last [25]: 2.53 h; MRT inf [26]: 4.88 h; concentration at 1 h [27]: 902 ng/g
